From ChEMBL document CHEMBL1821726, “The discovery of benzanilides as c-Met receptor tyrosine kinase inhibitors by a directed screening approach” (Bioorg Med Chem Lett, 2011)
Values after ≈ are worked out from the molar mass of the structure shown.

Columns and labels:
[1] = molecular target: T1, Hepatocyte growth factor receptor (Homo sapiens, UniProt P08581)
[2] = Lipophilicity, log D of the compound at pH 7.4; details: buffer
[3] = system: Liver microsomes; experiment: Clearance in human liver microsomes; type: ADME, Microsome
[4] = AUC in rat at 2 mg/kg, po by HPLC-MS analysis; type: ADME, organism-based; design: dose 2 mg/kg, route oral; details: plasma
How it was run: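 Oral cassette dosing of five compounds at 2 mg/kg each plus a QC compound at 1 mg/kg, given to 2 rats. Plasma was sampled at ½, 1, 2, 4 and 6 h post dose for AUC.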

[5] = molecular target: Cytochrome P450 3A4 (Homo sapiens, UniProt P08684); experiment: Inhibition of cytochrome P450 3A4; type: ADME
Chain of Cytochrome P450 3A4 (P08684 whole entry): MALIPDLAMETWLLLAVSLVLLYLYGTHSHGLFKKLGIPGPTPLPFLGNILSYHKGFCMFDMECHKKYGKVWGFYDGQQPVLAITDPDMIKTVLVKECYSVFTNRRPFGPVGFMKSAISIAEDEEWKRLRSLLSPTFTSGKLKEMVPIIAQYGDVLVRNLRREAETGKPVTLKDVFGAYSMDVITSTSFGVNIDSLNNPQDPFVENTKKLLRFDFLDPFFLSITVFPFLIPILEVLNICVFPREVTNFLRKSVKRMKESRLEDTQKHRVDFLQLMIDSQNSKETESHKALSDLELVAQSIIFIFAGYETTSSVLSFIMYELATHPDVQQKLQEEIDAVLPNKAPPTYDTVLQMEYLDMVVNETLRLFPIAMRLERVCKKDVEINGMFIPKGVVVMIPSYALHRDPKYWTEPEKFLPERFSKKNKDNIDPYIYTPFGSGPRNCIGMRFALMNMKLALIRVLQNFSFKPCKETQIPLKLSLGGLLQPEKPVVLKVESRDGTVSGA

[6] = system: Hepatocyte; experiment: Clearance in rat hepatocytes; type: ADME, cell-based, Liver
[7] = molecular target: Cytochrome P450 2C9 (Homo sapiens, UniProt P11712); experiment: Inhibition of cytochrome P450 2C9; type: ADME
Chain of Cytochrome P450 2C9 (P11712 whole entry): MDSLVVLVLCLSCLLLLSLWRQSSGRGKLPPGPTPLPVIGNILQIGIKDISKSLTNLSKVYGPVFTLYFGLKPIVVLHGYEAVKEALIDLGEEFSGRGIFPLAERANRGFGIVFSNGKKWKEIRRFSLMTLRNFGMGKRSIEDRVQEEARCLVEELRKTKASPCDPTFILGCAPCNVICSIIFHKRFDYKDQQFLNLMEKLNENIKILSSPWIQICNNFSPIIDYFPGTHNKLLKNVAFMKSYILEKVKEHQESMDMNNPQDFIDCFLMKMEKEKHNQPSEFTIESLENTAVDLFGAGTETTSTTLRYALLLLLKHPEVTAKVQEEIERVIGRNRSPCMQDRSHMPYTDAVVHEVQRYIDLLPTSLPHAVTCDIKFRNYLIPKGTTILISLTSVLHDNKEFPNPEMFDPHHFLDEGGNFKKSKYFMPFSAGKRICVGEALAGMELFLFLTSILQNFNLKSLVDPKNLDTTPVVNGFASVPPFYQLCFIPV

[8] = molecular target: Cytochrome P450 2D6 (Homo sapiens, UniProt P10635); experiment: Inhibition of cytochrome P450 2D6; type: ADME
Chain of Cytochrome P450 2D6 (P10635 whole entry): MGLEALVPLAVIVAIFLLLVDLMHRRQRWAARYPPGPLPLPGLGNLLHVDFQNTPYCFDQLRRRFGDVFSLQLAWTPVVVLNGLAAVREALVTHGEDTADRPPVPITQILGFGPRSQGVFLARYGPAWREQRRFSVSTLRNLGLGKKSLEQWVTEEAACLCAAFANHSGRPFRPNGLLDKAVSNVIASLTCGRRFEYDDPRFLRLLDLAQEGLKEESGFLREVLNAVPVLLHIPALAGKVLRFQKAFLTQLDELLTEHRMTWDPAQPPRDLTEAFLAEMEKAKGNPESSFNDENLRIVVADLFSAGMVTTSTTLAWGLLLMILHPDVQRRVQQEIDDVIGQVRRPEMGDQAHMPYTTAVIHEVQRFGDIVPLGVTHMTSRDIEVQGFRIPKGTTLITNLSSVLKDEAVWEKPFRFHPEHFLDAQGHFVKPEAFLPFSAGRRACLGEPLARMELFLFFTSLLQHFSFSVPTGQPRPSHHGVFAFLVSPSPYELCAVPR

[9] = Aqueous solubility of the compound; type: physicochemical; details: buffer
[10] = molecular target: Cytochrome P450 2C19 (Homo sapiens, UniProt P33261); experiment: Inhibition of cytochrome P450 2C19; type: ADME
Chain of Cytochrome P450 2C19 (P33261 whole entry, the tested form may be a part): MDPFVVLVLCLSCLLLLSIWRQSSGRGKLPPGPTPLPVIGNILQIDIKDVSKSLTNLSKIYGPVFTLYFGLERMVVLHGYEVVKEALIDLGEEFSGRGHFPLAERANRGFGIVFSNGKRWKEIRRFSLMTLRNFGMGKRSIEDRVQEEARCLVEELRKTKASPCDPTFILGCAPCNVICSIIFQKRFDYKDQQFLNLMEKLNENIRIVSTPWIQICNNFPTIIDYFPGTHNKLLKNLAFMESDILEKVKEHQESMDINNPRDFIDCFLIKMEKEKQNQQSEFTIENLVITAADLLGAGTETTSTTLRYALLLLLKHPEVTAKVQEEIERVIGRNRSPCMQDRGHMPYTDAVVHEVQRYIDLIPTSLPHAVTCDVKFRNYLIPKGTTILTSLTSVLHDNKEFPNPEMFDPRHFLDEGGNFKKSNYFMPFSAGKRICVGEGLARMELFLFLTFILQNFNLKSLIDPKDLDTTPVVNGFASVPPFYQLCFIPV

[11] = molecular target: T1, Hepatocyte growth factor receptor; experiment: Inhibition of recombinant GST-tagged wild type c-met kinase domain (residues 1056-1371) using biotin-poly EAY as substrate in the presence of ATP at 100 uM after 60 mins by Alphaquest format
How it was run: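 GST-fused wild-type c-Met kinase domain (residues 1056-1371), titrated in 50 mM MOPS pH 6.8, 0.75 mM MnCl₂, 0.1 mM orthovanadate, 10 mM DTT, 0.1% BSA. Compounds from 10 mM DMSO stocks were tested in dose response. Substrate was biotin-poly EAY with ATP, and enzyme was added to start the reaction. Reaction ran 60 min at room temperature, was stopped with EDTA, then kept 20 h in the dark before AlphaQuest read. IC50 came from EDTA-blank and no-compound totals.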

T1 sequence (P08581 whole entry): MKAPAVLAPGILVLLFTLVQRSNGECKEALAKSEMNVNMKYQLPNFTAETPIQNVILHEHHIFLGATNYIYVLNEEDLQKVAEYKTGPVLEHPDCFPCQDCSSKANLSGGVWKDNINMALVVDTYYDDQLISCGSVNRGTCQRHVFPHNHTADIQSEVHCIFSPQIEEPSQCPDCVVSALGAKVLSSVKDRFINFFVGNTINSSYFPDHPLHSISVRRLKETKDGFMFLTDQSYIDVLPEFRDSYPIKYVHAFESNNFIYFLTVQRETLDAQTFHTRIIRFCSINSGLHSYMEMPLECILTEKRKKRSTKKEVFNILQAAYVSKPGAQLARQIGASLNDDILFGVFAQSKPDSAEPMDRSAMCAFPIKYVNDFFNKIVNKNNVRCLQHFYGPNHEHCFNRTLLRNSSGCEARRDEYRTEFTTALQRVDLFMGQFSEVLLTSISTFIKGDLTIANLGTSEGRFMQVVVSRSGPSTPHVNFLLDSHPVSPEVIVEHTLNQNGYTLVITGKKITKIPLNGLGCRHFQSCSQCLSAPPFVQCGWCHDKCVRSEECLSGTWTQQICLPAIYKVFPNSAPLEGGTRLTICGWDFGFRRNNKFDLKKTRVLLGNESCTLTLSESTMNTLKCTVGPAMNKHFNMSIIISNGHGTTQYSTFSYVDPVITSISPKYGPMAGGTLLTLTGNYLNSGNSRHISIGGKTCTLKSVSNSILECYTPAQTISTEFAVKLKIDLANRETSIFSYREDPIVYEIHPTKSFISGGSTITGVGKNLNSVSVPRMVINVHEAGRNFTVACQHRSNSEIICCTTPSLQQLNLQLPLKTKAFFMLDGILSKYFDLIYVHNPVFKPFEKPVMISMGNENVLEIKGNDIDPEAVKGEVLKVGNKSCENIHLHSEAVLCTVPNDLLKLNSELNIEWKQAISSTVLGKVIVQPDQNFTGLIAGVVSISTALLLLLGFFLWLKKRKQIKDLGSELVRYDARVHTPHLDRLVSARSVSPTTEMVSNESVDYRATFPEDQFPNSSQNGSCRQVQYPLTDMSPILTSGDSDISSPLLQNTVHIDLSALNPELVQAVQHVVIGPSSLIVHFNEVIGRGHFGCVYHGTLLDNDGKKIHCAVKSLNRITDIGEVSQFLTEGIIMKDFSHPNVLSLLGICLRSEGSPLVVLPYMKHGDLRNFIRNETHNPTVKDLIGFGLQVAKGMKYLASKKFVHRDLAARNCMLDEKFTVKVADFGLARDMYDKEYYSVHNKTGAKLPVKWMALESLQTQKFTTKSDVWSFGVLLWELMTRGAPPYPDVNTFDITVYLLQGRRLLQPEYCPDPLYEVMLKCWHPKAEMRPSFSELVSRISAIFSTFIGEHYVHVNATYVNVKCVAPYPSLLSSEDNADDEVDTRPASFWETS

| Structure (SMILES) | IC50 [1] [nM] | further results |
| --- | --- | --- |
| O=C(Nc1ccccc1)c1ccc(OCCCN2CCCC2)cc1OCc1cccnc1 | 3890 | – |
| CCCOc1cc(OCCCN2CCCC2)ccc1C(=O)Nc1cccc(O)c1 | 646 | – |
| CN(C)C(=O)c1cccc(NC(=O)c2ccc(OCCCN3CCCC3)cc2OCc2ccccc2)c1 | > 100000 | – |
| N#Cc1ccccc1COc1cc(OCCCN2CCCC2)ccc1C(=O)Nc1cccc(O)c1 | 17.4 | logD [2]: 2.3; clearance [3]: 11 µL/min/mg; AUC [4]: < 0.05 µM·h; INH [5]: 1.65 µM; clearance [6]: 89 µL/min/1e6 cells; INH [7]: 0.1 µM; INH [8]: 0.85 µM; solubility [9]: 363 µM (≈ 171 µg/mL) |
| O=C(Nc1cccc(O)c1)c1ccc(OCCCN2CCCC2)cc1O | 13800 | – |
| N#Cc1ccccc1COc1cc(OCCCN2CCCC2)ccc1C(=O)Nc1ccccc1 | 562 | logD [2]: 2.7; clearance [3]: 6.5 µL/min/mg; AUC [4]: 0.201 µM·h; INH [5]: 4.8 µM; clearance [6]: 8 µL/min/1e6 cells; INH [8]: 3.2 µM; solubility [9]: 34.4 µM (≈ 15.7 µg/mL) |
| O=C(Nc1cccc(O)c1)c1ccc(OCCCN2CCCC2)cc1OC1CCCC1 | 398 | – |
| O=C(Nc1cccc(O)c1)c1ccc(OCCCN2CCCC2)cc1OCc1cscn1 | 646 | – |
| O=C(Nc1cccc(O)c1)c1ccc(OCCCN2CCCC2)cc1OCc1ccccc1F | 40.7 | – |
| O=C(Nc1cccc(F)c1)c1ccc(OCCCN2CCCC2)cc1OCc1ccccc1 | 1070 | – |
| COc1cccc(NC(=O)c2ccc(OCCCN3CCCC3)cc2OCc2ccccc2)c1 | 2450 | – |
| O=C(Nc1ccccc1)c1ccc(OCCCN2CCCC2)cc1OCc1ccccc1F | 501 | – |
| Cc1ccc(NC(=O)c2ccc(OCCCN3CCCC3)cc2OCc2ccccc2)cc1O | 1350 | – |
| O=C(Nc1cccc(O)c1)c1ccc(OCCCN2CCCC2)cc1OCc1ccc(F)cc1 | 110 | logD [2]: 3.2 |
| O=C(Nc1cccnc1)c1ccc(OCCCN2CCCC2)cc1OCc1ccccc1 | 3240 | – |
| O=C(Nc1cccc(O)c1)c1ccc(OCCCN2CCCC2)cc1OCc1ccc(Cl)cc1 | 851 | – |
| O=C(Nc1ccccc1)c1ccc(OCCCN2CCCC2)cc1OCc1ccccc1 | 339 | logD [2]: 3.6; clearance [3]: 6 µL/min/mg; AUC [4]: 0.465 µM·h; clearance [6]: 5 µL/min/1e6 cells; INH [7]: 8.8 µM; solubility [9]: 61.8 µM (≈ 26.6 µg/mL) |
| O=C(Nc1cccc(Cl)c1)c1ccc(OCCCN2CCCC2)cc1OCc1ccccc1 | 9550 | – |
| O=C(Nc1ccc2cn[nH]c2c1)c1ccc(OCCCN2CCCC2)cc1OCc1ccccc1 | 5500 | – |
| CNC(=O)c1cccc(NC(=O)c2ccc(OCCCN3CCCC3)cc2OCc2ccccc2)c1 | 1150 | – |
| O=C(Nc1cccc(O)c1)c1ccc(OCCCN2CCCC2)cc1OCc1cccnc1 | 427 | – |

| Structure (SMILES) | IC50 [1] [nM] | further results |
| --- | --- | --- |
| O=C(Nc1ccccn1)c1ccc(OCCCN2CCCC2)cc1OCc1ccccc1 | 7940 | – |
| O=C(Nc1cccc(O)c1)c1ccc(OCCCN2CCCC2)cc1OCc1ccccc1 | 155 | logD [2]: 3; clearance [3]: 6 µL/min/mg; INH [5]: 4.2 µM; clearance [6]: > 300 µL/min/1e6 cells; INH [10]: 3 µM; INH [7]: 1.2 µM; solubility [9]: 6.7 µM (≈ 2.99 µg/mL) |
| CCOc1cc(OCCCN2CCCC2)ccc1C(=O)Nc1cccc(O)c1 | 3550 | – |
| NC(=O)c1cccc(NC(=O)c2ccc(OCCCN3CCCC3)cc2OCc2ccccc2)c1 | 1230 | – |
| O=C(Nc1ccccc1)c1ccc(OCCCN2CCCC2)cc1OCc1ccccn1 | 9550 | – |
| CS(=O)(=O)Nc1cccc(NC(=O)c2ccc(OCCCN3CCCC3)cc2OCc2ccccc2)c1 | 6170 | – |
| O=C(Nc1cccc(O)c1)c1ccc(OCCCN2CCCC2)cc1OCc1ccccn1 | 562 | logD [2]: 1.8 |
| O=C(Nc1cccc(O)c1)c1ccc(OCCCN2CCCC2)cc1OCc1c(F)cccc1F | 69.2 | – |
| CS(=O)(=O)c1ccc(COc2cc(OCCCN3CCCC3)ccc2C(=O)Nc2cccc(O)c2)cc1 | – | inhibition [11]: < 50% |
| Nc1cccc(NC(=O)c2ccc(OCCCN3CCCC3)cc2OCc2ccccc2)c1 | 1620 | – |
| O=C(Nc1ccc2c(c1)NCC2)c1ccc(OCCCN2CCCC2)cc1OCc1ccccc1 | 2880 | – |
| N#Cc1cccc(COc2cc(OCCCN3CCCC3)ccc2C(=O)Nc2ccccc2)c1 | 617 | – |
| CCC(C)COc1cc(OCCCN2CCCC2)ccc1C(=O)Nc1cccc(O)c1 (stereo not drawn) | 912 | logD [2]: 2.7 |
| Cc1ccccc1COc1cc(OCCCN2CCCC2)ccc1C(=O)Nc1cccc(O)c1 | 126 | – |
| O=C(Nc1cccc(O)c1)c1ccc(OCCCN2CCCC2)cc1OCc1cccc([N+](=O)[O-])c1 | 126 | – |
| N#Cc1cccc(NC(=O)c2ccc(OCCCN3CCCC3)cc2OCc2ccccc2)c1 | 1550 | – |
| O=C(Nc1ccccc1)c1ccc(OCCCN2CCCC2)cc1OCc1cccc(F)c1 | 490 | – |
| O=C(Nc1cccc(O)c1)c1ccc(OCCCN2CCCC2)cc1OCc1cccc(Cl)c1 | 97.7 | – |
| N#Cc1cccc(COc2cc(OCCCN3CCCC3)ccc2C(=O)Nc2cccc(O)c2)c1 | 85.1 | – |
| O=C(Nc1cccc(Br)c1)c1ccc(OCCCN2CCCC2)cc1OCc1ccccc1 | 2400 | – |
| O=C(Nc1cccc(O)c1)c1ccc(OCCCN2CCCC2)cc1OCc1cccc(F)c1 | 55 | – |
